Experimental data taken from ChEMBL document CHEMBL4422683, “Synthesis of 2-,4,-6-, and/or 7-substituted quinoline derivatives as human dihydroorotate dehydrogenase (hDHODH) inhibitors and anticancer agents: 3D QSAR-assisted design” (Bioorg Med Chem Lett, 2019).

Experiments:
[1] = target: Dihydroorotate dehydrogenase (quinone), mitochondrial (Homo sapiens, UniProt Q02127); assay: Inhibition of human recombinant N-terminal His-tagged DHODH (31 to 395 residues) expressed in Escherichia coli using DHO as substrate measured after 20 mins by DCPI dye-based assay
HT-29 = assay: Antiproliferative activity against human HT-29 cells after 48 hrs by MTT assay; type: functional, cell-based; conditions: HT-29, 48 h
In short: (§1)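 MTT antiproliferative screen on human colorectal adenocarcinoma HT-29 and breast cancer MDA-MB-231 cells. Cell growth inhibition IC50 was read from the dose-response curve.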

MDA-MB-231 = assay: Antiproliferative activity against human MDA-MB-231 cells after 48 hrs by MTT assay; type: functional, cell-based; conditions: MDA-MB-231, 48 h; in short: as §1

Dihydroorotate dehydrogenase (quinone), mitochondrial, sequence (Q02127 whole entry, the tested form may be a part): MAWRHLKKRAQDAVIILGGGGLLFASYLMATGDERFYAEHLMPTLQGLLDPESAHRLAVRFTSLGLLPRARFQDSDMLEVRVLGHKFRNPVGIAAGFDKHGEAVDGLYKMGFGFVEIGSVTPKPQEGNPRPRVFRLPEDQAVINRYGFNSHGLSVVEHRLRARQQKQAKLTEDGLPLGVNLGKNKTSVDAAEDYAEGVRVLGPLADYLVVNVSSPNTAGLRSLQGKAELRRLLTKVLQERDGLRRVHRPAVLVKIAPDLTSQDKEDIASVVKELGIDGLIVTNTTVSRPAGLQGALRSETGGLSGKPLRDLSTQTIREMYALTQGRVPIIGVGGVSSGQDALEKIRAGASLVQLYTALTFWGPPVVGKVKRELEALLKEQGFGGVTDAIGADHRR

Compound | IC50 [1] [µM] | IC50 (HT-29) [µM] | IC50 (MDA-MB-231) [µM]
O=C(OCc1ccccc1)c1cc(-c2ccc(Cl)cc2)nc2cc(Cl)c(Cl)cc12 | 7.48 | 48.7 | > 100
COc1ccc(-c2cc(COCc3ccccc3)c3cc(Cl)c(Cl)cc3n2)cc1 | 15.5 | > 100 | > 100
Cc1ccc2nc(-c3ccc(F)cc3)cc(C(=O)OCc3ccccc3)c2c1 | 1.56 | 15.1 | 13.2
Clc1ccc(-c2cc(COCc3ccccc3)c3cc(Cl)c(Cl)cc3n2)cc1 | 1.22 | 16.8 | > 100
COc1ccc(-c2cc(C(=O)OCc3ccccc3)c3cc(Cl)c(Cl)cc3n2)cc1 | 3.34 | 42.2 | 39.2
Cc1ccc2nc(-c3ccc(Cl)cc3)cc(C(=O)OCc3ccccc3)c2c1 | 7.37 | > 100 | > 100
Cc1c(-c2ccc(-c3ccccc3F)cc2)nc2ccc(F)cc2c1C(=O)O [BREQUINAR SODIUM] |  | 14 | 12.5

Results, then the compound that gave them:

IC50 [1] [µM] | IC50 (HT-29) [µM] | IC50 (MDA-MB-231) [µM] | Compound
 | > 100 | > 100 | COc1ccc(-c2cc(COCc3ccccc3)c3cc(C)ccc3n2)cc1
1.96 | 17.3 | 20.5 | COc1ccc(-c2cc(C(=O)OCc3ccccc3)c3cc(C)ccc3n2)cc1
13.4 | > 100 | > 100 | Cc1ccc2nc(-c3ccc(F)cc3)cc(COCc3ccccc3)c2c1
 | > 100 | > 100 | Cc1ccc2nc(-c3ccc(Cl)cc3)cc(COCc3ccccc3)c2c1
 | 14.6 | 13.2 | CC(=O)O[C@H]1C(=O)[C@@]2(C)[C@H]([C@H](OC(=O)c3ccccc3)[C@]3(O)C[C@H](OC(=O)[C@H](O)[C@@H](NC(=O)c4ccccc4)c4ccccc4)C(C)=C1C3(C)C)[C@]1(OC(C)=O)CO[C@@H]1C[C@@H]2O [PACLITAXEL]
